ROMK mod: modulates human ROMK potassium channel activity | AID 1918 | B-score at 10 µM | actives 2% (n = 130,000) | Tet-inducible ROMK, thallium flux fluorescence; actives lie on both sides;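 active = signal ratio slope over the read window, or its plate-corrected B-score, at least 3 SD from the plate mean, either direction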;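 also: B-score of the F/F0 ratio slope over 7 to 12 s after thallium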
bCat nuc transl: alters nuclear translocation of beta-catenin in HeLa cells; actives 0.3% (n = 190,000); immunofluorescence imaging; nuclear translocation activity, % at 5 µM;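 active = nuclear translocation activity above 50% at 5 µM, with a well cell count of 50 or more; inconclusive = wells under 50 cells across six images, flagged as toxic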;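 also: per-cell ratio of nuclear to cytoplasmic median beta-catenin stain intensity; plate controls were DMSO negative control for no effect and GSK-3 inhibitor IX positive control for full effect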
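Test system: human HeLa cells, native beta-catenin. Compound dosing: 5 µM primary single dose, 0.1% DMSO, 0.02–20 µM confirmation series. Incubation: compound exposure 24 h at 37°C. Detection: beta-catenin immunostaining with DAPI counterstain, 20x imaging, 6 fields/well. Read-out basis: Nuclear/cytoplasmic beta-catenin signal ratio, % activation.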
DTT redox prof: compounds producing H2O2 with reducing agent – biochemical, NIH compound library profiling, artefact control for MLSCN library redox annotation, primary screen | DTT-dependent redox cycling H2O2, phenol red/HRP absorbance; 100% = 100 µM peroxide control, 0% = buffer | activation, % at 10 µM | actives 0.03% (n = 200,000) | AID 878;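 active = activation of at least 50% relative to the plate's high and low controls in the primary single-dose screen; inactive = activation below 50%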;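 also: compound incubated with DTT at 0.8 mM final as the reducing agent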
MT stabilize HCS: stabilizes microtubules in HeLa cells. HeLa tubulin immunostaining HCS, 24 h; share of cells brighter than vehicle mean+2SD. AID 2205. actives 0.83% (n = 200,000). % tubulin-high responders, % at 10 µM;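 active = plate Z-score above 3 for both tubulin-high and condensed-nucleus cell shares, with cell loss under 80%, at 10 µM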;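 also: anti alpha tubulin signal scored within the nucleus-defined area of each cell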
KCC2 mod: modulators of human KCC2 chloride dependent transport. Q9H2X9. KCC2 cells, thallium flux FluoZin-2 fluorescence. B-score of Tl+ flux slope (higher = more flux/activation; lower = inhibition) at 10 µM. actives 2.2% (n = 190,000);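 active = thallium flux slope and its plate-corrected score both differing from the plate sample mean at a set confidence after two filtering rounds, in either direction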;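 also: slope of fluorescence scaled to starting intensity during 10 to 20 s after thallium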
ROMK retest: confirmation of human ROMK potassium channel modulators. ROMK thallium flux, fluorescence ratio; active compounds read low. AID 1917. normalized thallium flux (F/F0 slope) at 10 µM. actives 54% (n = 3,000). shares compounds with ROMK mod;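 active = Flux at 10 µM at least 3 SD below or above vehicle control mean in one or both replicates; inconclusive = no clear call, values can overlap the other calls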
Active calls of the source: *; u = inconclusive; x = no result given. The list is not random: actives were taken first. Their share in the collection is about 3.7%.

SMILES | ROMK mod | bCat nuc transl | DTT redox prof | MT stabilize HCS | KCC2 mod | ROMK retest
COCCNC(=O)c1cc(-c2ccc3c(c2)OCO3)on1 | x | -2 | -1 | 3 | 0.28 | 0.081
O=S(=O)(Nc1ccc(C(F)(F)F)cn1)c1ccccc1 | x | 1 | x | x | 0.29 | x
Cc1cn2c(-c3ccc(Cl)cc3)nnc2s1 | x | 1 | 0 | 2 | 0.42 | 0.071
Cc1cc(Cl)n2c(nc3cc(F)c(F)cc32)c1C#N | -7.2* | 0 | 0 | 2 | -1.9 | 0.053*
Cc1sc2nc(SCc3ccccc3)n(Cc3ccco3)c(=O)c2c1C | x | 0 | 4 | 3 | 0.23 | x
CCOC(=O)C1(Cc2ccccc2)CCN(Cc2cn(CC(=O)OC)c3ccccc23)CC1 | -3.3* | -3 | -1 | 3 | 0.88 | 0.055*
O=C1Nc2ccccc2/C1=C/C(=O)c1cccs1 | -5.6* | 3 | 0 | 2 | -0.93 | 0.039*
Cn1c(=O)c2c(nc(N3CCN(Cc4ccccc4)CC3)n2CCCc2ccccc2)n(C)c1=O | x | -4 | -1 | 4 | 0.73 | 0.058*
CCOc1cc(C2C(C#N)=C(N)OC(C)=C2C(C)=O)c(Br)c(Br)c1OC(C)C (stereo not drawn) | -3.6* | 0 | -1 | 5 | -0.52 | 0.079
N#CC1=C(N)Oc2cc3ccccc3cc2C1c1cccs1 (stereo not drawn) | x | -1 | -7 | 9 | -0.41 | x
CCOc1ccc(NC2OCC(O)C(O)C2O)c([N+](=O)[O-])c1 (stereo not drawn) | -8.9* | 1 | 0 | 3 | -0.55 | 0.074
O=P(OCC1CC1)(c1ccccc1)c1ccccc1 | -0.55 | -3 | 0 | 3 | -0.4 | x
Cc1nc2ccccc2c(=O)n1NC(=O)C1CC1C (stereo not drawn) | 0.37 | -3 | -1 | 2 | 0.82 | x
COc1ccccc1NC(=O)/C=C/c1ccc2c(c1)OCO2 | 5.1* | -2 | 0 | 19* | 0.038 | 0.091
CCOc1ccc(N(C(=O)CNC(=O)c2cccs2)C(C(=O)NCC2CCCO2)c2ccc(OC)c(OC)c2)cc1 (stereo not drawn) | -0.077 | 0 | 0 | 3 | -0.14 | x
O=C(Nc1ccc([N+](=O)[O-])cc1)c1cc(-c2ccccn2)nc2c(Cl)cccc12 | -0.45 | 1 | 0 | 4 | 3 | x
CCCc1cc(=O)[nH]c(SCC(=O)Nc2ccc([N+](=O)[O-])cc2C#N)n1 | x | -2 | x | x | -0.01 | x
O=C(CN1CCN(S(=O)(=O)c2ccc(Cl)s2)CC1)N1CCOCC1 | -3.2* | 1 | x | x | -0.98 | 0.076
Cc1ccc(C)c(S(=O)(=O)Nc2ccc(O)c(Sc3ncn[nH]3)c2)c1 | -0.06 | 0 | x | x | 0.88 | x
O=C(/C=C/c1ccccc1)NCCSc1ccc(Cl)cc1 | x | -1 | 6 | 2 | 0.051 | x
CN(C(=O)CSc1nc2c(cnn2-c2ccccc2)c(=O)[nH]1)C1CCS(=O)(=O)C1 (stereo not drawn) | 0.83 | -1 | -1 | 2 | 0.062 | x
CC(=O)NN1C(=O)/C(=C\c2ccc(Br)o2)SC1=S | -4.1* | -1 | 1 | 7 | 0.063 | 0.055*
COc1cc(CNCCSc2nnnn2C)cc(Br)c1OCc1ccccc1 | -2.2 | 2 | -2 | 2 | 0.12 | x
O=C(O)CCc1nn2c3ccccc3nc2n(Cc2ccccc2)c1=O | 1.7 | -2 | 0 | 1 | 0.25 | x
CCn1nnc(NC(=O)C(c2ccccc2)c2ccccc2)n1 | -7.3* | 0 | 0 | 1 | 0.23 | 0.077
SMILES | ROMK mod | bCat nuc transl | DTT redox prof | MT stabilize HCS | KCC2 mod | ROMK retest
O=C(CCN1C(=O)c2ccccc2C1=O)N(CCO)Cc1ccccc1 | x | -2 | 2 | 1 | 0.014 | x
COc1ccc(-c2cc(CNC(=O)CCl)on2)cc1 | x | x | -1 | 7 | x | x
O=C(O)c1cccc(S(=O)(=O)Nc2ccccc2-c2ccccc2)c1 | x | -5 | 0 | 3 | -0.37 | x
O=C(NCCc1c[nH]c2ccccc12)C(=O)NCC(c1ccco1)N1CCN(c2ccccc2F)CC1 (stereo not drawn) | 0.57 | 0 | 0 | 2 | 1.5 | x
O=C(Cc1ccc(Cl)cc1)Nc1ccc2oc(=O)ccc2c1 | x | 0 | x | x | -1 | x
c1ccc(CCNc2ncnc3ccccc23)cc1 | -3.7* | 3 | -3 | 2 | 0.75 | 0.076
Clc1ccc(C2=NNC(=NCc3ccccc3)SC2)cc1 | -0.22 | 0 | -1 | 2 | -0.065 | x
N#Cc1cccc(N=c2ssnc2Cl)c1 | -3.9* | -2 | -2 | 2 | 1.5 | 0.065*
Cc1c(N/C(=N/S(=O)(=O)c2ccc(Cl)cc2)c2ccccc2)c(=O)n(-c2ccccc2)n1C | -0.5 | 0 | 0 | 4 | -0.029 | x
CC(=O)CSc1nc2cc3c(cc2cc1C#N)OCCO3 | -3.3* | -2 | 0 | 2 | -1.2 | 0.054*
O=C1NC(=O)/C(=C\c2ccc(N3CCOCC3)o2)N1 | -3.6* | 2 | 0 | 2 | -0.034 | u
CCN(CC)CCNC(=O)c1[nH]c2ccc(OCc3ccccc3)cc2c1C | -5* | 0 | -1 | 2 | x | 0.063*
c1ccc2c(c1)OCCOCCOCCOCCOCCOc1ccccc1OCCOCCOCCO2 | -4.8* | x | 0 | 2 | -1 | 0.042*
CCN(CC)CCOC(=O)c1ccc(NC(=O)c2ccc(Cl)c(S(=O)(=O)N3CCCCCC3)c2)cc1 | -0.76 | 5 | 0 | 25* | 0.34 | 0.078
O=C(O)/C(=C\c1ccccc1OC(F)F)Sc1nnc(-c2ccc(F)cc2)o1 | -3* | 2 | 0 | 3 | -3.1 | 0.056*
CC(=O)NC(=S)Nc1ccc([N+](=O)[O-])cc1C | 1.6 | 0 | 0 | 5 | -0.67 | x
CCC(=O)NC1OC(CO)C(O)C(O)C1O (stereo not drawn) | -2.4* | 0 | -2 | 4 | -0.081 | 0.073
CCOc1ccccc1Nc1nnc(SCC(=O)NC(=O)c2cccn2C)s1 | x | x | 0 | 4 | -1.5 | x
O=C(CCCc1nc2ccccc2s1)NCc1ccccc1 | -0.44 | x | -1 | 3 | -2.4 | x
CSc1nc(N)c(C(=O)NC2CCCCC2)s1 | x | 0 | x | x | -1.2 | x
COc1ccc(NC(=O)c2cc3cccc(OC)c3oc2=Nc2ccc(C(=O)O)cc2)cc1OC | -4.4* | 1 | -2 | 3 | -0.6 | 0.054*
Cc1ccc(CCNC(=O)NC(C)(C)C)cc1 | x | x | 3 | 1 | -0.037 | x
COc1cccc(C2CC(=O)NC(SC)=C2C#N)c1 (stereo not drawn) | x | x | -1 | 4 | x | x
Cn1c(=O)c2cc3ccccc3nc2n(C)c1=O | -5.1* | 1 | x | x | 0.06 | u
O=C1/C(=C/c2cccnc2)SC(=S)N1CC1CCCO1 (stereo not drawn) | -4* | 0 | 0 | 3 | 0.3 | u
CCCCn1c(=N)n(CC(O)COc2cccc(C)c2)c2ccccc21 (stereo not drawn) | -5.8* | -8 | -1 | 6 | x | 0.051*
